From PubChem BioAssay
In the library only some 3% were active in any assay of this set; here they are far more common.
HTR1E agonist: agonists of human 5-HT1E serotonin receptor. activation, % at 6 µM. CHO 5-HT1E Ga15 NFAT-bla reporter, FRET; 0% DMSO wells, 100% control agonist wells. P28566. hit rate 0.69% among 65,000. AID 574;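 active = activation above a set limit, the screen-wide mean activation plus 3 SD, cut at about 8.5% in these data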;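 note: 100% = positive control agonist at 1 µM giving full maximal response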
5HT1E antag: 5-HT1E (human) receptor antagonism. inhibition, % at 6 µM. hit rate 0.99% among 65,000. CHO 5-HT1E Ga15 NFAT-bla reporter, FRET, antagonist. P28566;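 active = inhibition above a set limit, the mean inhibition across every tested compound plus 3 SD, cut at about 29% in these data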;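 note: signal is the 460 over 535 nm emission ratio of beta-lactamase substrate; 0% = agonist plus DMSO wells and 100% = wells without agonist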
S1P1 ag-PAM: agonists and agonism potentiators of human S1P1 receptor. P21453. activation, % at 9.5 µM. S1P1 CRE-bla cells, forskolin, beta-lactamase FRET, potentiator mode; S1P1 agonist co-added at EC20, 2 nM; 100% = saturating reference agonist, 0% = basal. hit rate 0.57% among 56,000;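 active = activation above a cutoff set at the mean activation of all tested compounds plus 3 SD, cut at about 54% in these data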;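 note: forskolin at 4 µM as EC80 and the EC20 agonist is SEW2871; 100% = SEW2871 at its EC100 plus forskolin at EC80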
S1P3 ag: agonists of human S1P3 receptor; hit rate 0.1% among 60,000; AID 373; S1P3 NFAT-BLA reporter cells, agonism, FRET ratio; relative to 1 µM S1P, basal subtracted; Q99500; activation, % at 4.5 µM;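 active = activation above the screen-wide mean plus 3 SD, cut at about 4.5% in these data, passing the limit was not always enough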
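Assay system: stable CHO line with human S1P3, Gα16, NFAT-BLA reporter; Detection: FRET β-lactamase substrate fluorescence, excitation 405 nm, 460/535 nm emission ratio, background-subtracted; Read-out: percent activation versus median 1 µM S1P response, basal-subtracted, per plate; Incubation: cells plated overnight, compound 4 h 37 °C, substrate 2 h RT.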
5HT1a antag: blocks the human serotonin 5-HT1a receptor; P08908; CHO 5-HT1a Ga15 NFAT-bla reporter, antagonist mode; inhibition, % at 10 µM; hit rate 0.68% among 62,000; AID 612;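 active = inhibition above the mean of all tested compounds plus 3 SD, cut at about 43% in these data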;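 note: receptor stimulated by 5-CT agonist at 100 nM near EC80; beta-lactamase reporter measured by ratiometric fluorescence of a cleavable substrate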
Target sequence (P08908 whole entry, looked up): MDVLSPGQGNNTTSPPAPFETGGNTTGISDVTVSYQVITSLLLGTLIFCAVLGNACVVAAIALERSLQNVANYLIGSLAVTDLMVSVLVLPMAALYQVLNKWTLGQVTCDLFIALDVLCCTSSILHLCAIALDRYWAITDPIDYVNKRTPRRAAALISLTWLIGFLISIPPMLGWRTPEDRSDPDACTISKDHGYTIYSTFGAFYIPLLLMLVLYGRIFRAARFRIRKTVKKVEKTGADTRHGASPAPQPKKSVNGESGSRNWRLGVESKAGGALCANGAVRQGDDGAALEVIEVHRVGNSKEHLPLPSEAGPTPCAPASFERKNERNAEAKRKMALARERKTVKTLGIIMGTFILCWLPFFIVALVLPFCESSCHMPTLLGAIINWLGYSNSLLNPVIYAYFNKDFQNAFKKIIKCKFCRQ
HTR1A agonist: 5-HT1a (human) receptor agonism | hit rate 0.56% among 65,000 | CHO 5-HT1a Ga15 NFAT-bla reporter, FRET ratio; 0% basal, 100% maximal reference agonist | P08908 | activation, % at 10 µM | AID 567;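 active = activation above the screen-wide mean activation plus 3 SD, cut at about 19% in these data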;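 note: 0% = DMSO wells and 100% = 5-CT at EC100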
The depositor's hits bear a star; · = not tested or not shown.

SMILES	HTR1E agonist	5HT1E antag	S1P1 ag-PAM	S1P3 ag	5HT1a antag	HTR1A agonist
O=c1[nH]c(-c2ccccc2O)nc2c1CCCC2	-1	4	-6	0	-1	-2
Cc1cccc(N2CCN(C(=O)c3ccc(Cl)c(S(=O)(=O)NCc4ccco4)c3)CC2)c1C	16*	8	-6	-2	7	4
Cc1ccc(C(=O)N2CCN(c3cccc(Cl)c3)CC2)cc1C	1	5	24	-2	8	2
CC(C)CNC(=O)C1CCN(c2ccc(S(=O)(=O)N3CCOCC3)cc2Cl)CC1	0	13	24	-1	8	1
CCCc1nc2oc3c(NCCOCCO)ncnc3c2c2c1COC(C)(C)C2	-1	30*	6	-1	7	1
COc1ccc(/C=C/C(O)=C2/C(=O)N(C)C3(C)CC2c2ccccc2O3)cc1 (configuration not stated)	0	20	-5	-1	46*	-1
Cc1nc(CCNC(=O)c2ccccc2)cs1	-1	5	-16	0	-7	-2
Cc1ccc(/C(O)=C2\C(=O)C(=O)N(CCCN(C)C)C2c2ccccn2)cc1 (configuration not stated)	0	-14	6	0	-8	1
CSc1ncccc1C(=O)OCc1ccccc1	-1	-4	-23	0	-11	-2
